DAGLB inh: diacylglycerol lipase beta (human) inhibition | AID 504411 | inhibition, % at 5.17 µM | Q8NCG7 | HEK293T DAGLB membrane lysate, EnzChek fluorogenic substrate | actives 0.059% (n = 340,000); in the data active = inhibition above about 34%;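 note: 0% = enzyme with vehicle and 100% = wells lacking enzyme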
MT1-MMP act inh: MT1-MMP (human) activation inhibition; AID 651647; HT1080 RFP-PRO-GFP cells, GFP/RFP ratio fluorescence, overnight; percent of plate control window, DMSO zero; P50281; GFP/RFP ratio change, % at 20 µM; actives 0.061% (n = 360,000);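 active = GFP/RFP ratio change of at least 30% with cell ATP level not reduced by more than half and red fluorescence within 50% of control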
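Assay system: HT1080 RFP-PRO-GFP cells. Benchmarks: DMSO vehicle wells and RFP-L50D-GFP reporter cell wells. Times: overnight cell settling, then overnight compound exposure, 37 °C, 5% CO2. Compound: 20 µM single dose, 1% DMSO. Read-out basis: GFP/RFP fluorescence ratio.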
SKN-1 block: C. elegans SKN-1 inhibition | inhibition, % at 21.8 µM | actives 0.49% (n = 360,000) | C. elegans VP596 Pgst-4::GFP/RFP ratio, acrylamide-induced, 24 h;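 active = interference check ratio from 0.5 to 1.5 plus GFP to RFP signal ratio inhibition reaching or exceeding a fixed threshold, cut at about 30% in these data, passing the limit was not always enough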
iPSC survival up: increases survival of single human iPS cells; hiPSC single-cell survival, ATPlite luminescence; 100% = ROCK inhibitor wells, 0% = DMSO; survival enhancement, % at 20 µM; actives 0.044% (n = 360,000); in the data active = survival enhancement above about 18%;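 note: cells exposed to compounds for 16 hours before the ATP read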
FAS-TE inh: blocks the thioesterase domain of human fatty acid synthase; P49327; inhibition, % at 15 µM; AID 602261; actives 0.67% (n = 360,000); recombinant FAS-TE, OMFH fluorogenic substrate, fluorescence endpoint;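 active = compounds whose normalised, plate-corrected inhibition of enzyme fluorescence in the single-dose primary screen is 50% or more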;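 note: 0% = DMSO with enzyme and 100% = substrate without enzyme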
The depositor's hits bear a star. Hits are enriched below; roughly 1.3% of the tested compounds scored in any of these assays.

COc1ccc(C2=NN(C(=O)c3cccs3)C(c3ccccc3O)C2)cc1 (centres undefined) was read as DAGLB inh 1, MT1-MMP act inh -5, SKN-1 block -3, iPSC survival up 5 and FAS-TE inh 12.
For CC(C)(C)c1ccc(S(=O)(=O)NC(=O)C2(C)CCN2C(=O)C2CC2)cc1 (centres undefined) the results were MT1-MMP act inh 1, SKN-1 block 26, iPSC survival up 1 and FAS-TE inh -8.
Screening C[C@H](CO)N1C[C@H](C)[C@@H](CN(C)C(=O)Nc2ccc(C(F)(F)F)cc2)Oc2c(NC(=O)Nc3ccccc3)cccc2C1=O returned DAGLB inh 0, MT1-MMP act inh 2, SKN-1 block 19, iPSC survival up 1 and FAS-TE inh 64*.
`N#CCCN1CCCN(CCC#N)CCN(CCC#N)CCCN(CCC#N)CC1` gave DAGLB inh -2, MT1-MMP act inh -1, SKN-1 block -10, iPSC survival up 0 and FAS-TE inh -2.
`CN1CCN(c2ccc(NC(=O)c3ccc(Oc4ccccc4)cc3)cc2)CC1` gave DAGLB inh 2, MT1-MMP act inh 5, SKN-1 block 37*, iPSC survival up 0 and FAS-TE inh -2.
`CCCCCNC(=O)c1ccccc1SC` gave DAGLB inh 3, MT1-MMP act inh -3, SKN-1 block 35*, iPSC survival up 1 and FAS-TE inh -7.
Screening CCOC(=O)c1c(NC(=O)CSc2nnc(-c3cccc(C)c3)n2CC)sc(C(C)=O)c1C returned DAGLB inh -1, MT1-MMP act inh -2, SKN-1 block 22, iPSC survival up 4 and FAS-TE inh 37.
Screening O=C(C[n+]1cccc(/C=N/O)c1)NC(=O)Nc1ccccc1 returned MT1-MMP act inh 2, SKN-1 block -8, iPSC survival up -2 and FAS-TE inh -13.
`Cc1nc2ccccc2c(=O)n1/N=C/c1ccccc1Cl` gave DAGLB inh -1, MT1-MMP act inh -2, SKN-1 block 38*, iPSC survival up 0 and FAS-TE inh -1.
COc1ccc(C(O)c2nc(-c3cnn(C)c3)cs2)cc1 (centres undefined) was read as MT1-MMP act inh 0, SKN-1 block 4, iPSC survival up 0 and FAS-TE inh -13.
Cc1ccc2nc(-c3ccc(NC(=S)NC(=O)C(C)C)cc3)sc2c1 was read as DAGLB inh 2, MT1-MMP act inh 0, SKN-1 block 8, iPSC survival up -3 and FAS-TE inh 4.
Screening COc1ccc(N2C(=O)C(Cl)=C(Oc3cccc(OC)c3)C2=O)cc1 returned DAGLB inh 3, MT1-MMP act inh 4, SKN-1 block 3, iPSC survival up 4 and FAS-TE inh 52*.
For COCC(=O)NCc1ccc2c(c1)cc(C)n2C the results were DAGLB inh -4, MT1-MMP act inh 10, SKN-1 block 47*, iPSC survival up 4 and FAS-TE inh -13.
Screening CC1(c2ccc(Cl)cc2)NC(=O)N(CN2CCOCC2)C1=O (centres undefined) returned DAGLB inh 0, MT1-MMP act inh 3, SKN-1 block 37*, iPSC survival up -1 and FAS-TE inh -6.
`CCOc1ccccc1NC(=O)Cn1c(=O)oc2cc(Cl)ccc21` gave DAGLB inh 1, MT1-MMP act inh -1, SKN-1 block 35*, iPSC survival up 2 and FAS-TE inh 5.
Screening CC(C)C(OC(=O)C1=Cc2ccccc2OC1)C(=O)NC1CCCC1 (centres undefined) returned DAGLB inh -19, MT1-MMP act inh 0, SKN-1 block 36*, iPSC survival up 0 and FAS-TE inh 0.
For COc1ccc(NS(=O)(=O)c2ccc3c(c2)n(C)c(=O)n3C)cc1 the results were DAGLB inh -1, MT1-MMP act inh 1, SKN-1 block 37*, iPSC survival up 0 and FAS-TE inh 1.
Screening O=c1c2sc3nc(N4CCOCC4)c4c(c3c2ncn1-c1ccccc1)CCCC4 returned DAGLB inh -8, MT1-MMP act inh -7, SKN-1 block -4, iPSC survival up 0 and FAS-TE inh 42.
Screening Clc1ncccc1-c1nnn(-c2ccccc2Br)n1 returned DAGLB inh -7, MT1-MMP act inh -1, SKN-1 block 53*, iPSC survival up -4 and FAS-TE inh 10.
O=c1nc(Oc2ccccc2)nc2ncccn12 was read as DAGLB inh 1, MT1-MMP act inh -4, SKN-1 block -18, iPSC survival up 2 and FAS-TE inh -6.
For COc1ccccc1C1C(C(=O)NCc2ccccc2)=C(C)Nc2ncnn21 (centres undefined) the results were DAGLB inh -3, MT1-MMP act inh 7, SKN-1 block 47*, iPSC survival up 1 and FAS-TE inh -6.
`Cc1cc(C)c(CN2CCN(C(=O)CC[C@H]3O[C@@H](n4ccc(=O)[nH]c4=O)[C@H](O)[C@@H]3O)CC2)c(C)c1` gave MT1-MMP act inh 3, SKN-1 block -11, iPSC survival up 4 and FAS-TE inh -4.
Cc1ccc(F)cc1NC(=O)C1CC(=O)N(Cc2ccccc2)C1 (centres undefined) was read as DAGLB inh -1, MT1-MMP act inh 0, SKN-1 block -4, iPSC survival up -2 and FAS-TE inh -9.
`CCCCOc1ccc(C(=O)NC)cc1` gave DAGLB inh 4, MT1-MMP act inh 0, SKN-1 block 28*, iPSC survival up 0 and FAS-TE inh -13.
CCOC(=O)C1=CCN(S(=O)(=O)c2ccccc2F)C1c1cccc(Cl)c1 (centres undefined) was read as MT1-MMP act inh -2, SKN-1 block 1, iPSC survival up -1 and FAS-TE inh 23.
For Cc1cc(C)c(OCCOCCN2CCNCC2)c(C)c1 the results were DAGLB inh -5, MT1-MMP act inh -11, SKN-1 block 39*, iPSC survival up -2 and FAS-TE inh 1.
For CCCNC(=O)C1(C)CCN(C(=O)c2ccc3sccc3c2)C1 (centres undefined) the results were MT1-MMP act inh 0, SKN-1 block 14, iPSC survival up 1 and FAS-TE inh -6.
For O=C(Nc1cccc2cccnc12)c1ccc2sc([C@@H]3O[C@H](CO)[C@H](O)[C@H](O)[C@H]3O)nc2c1 the results were MT1-MMP act inh 5, SKN-1 block 17, iPSC survival up 1 and FAS-TE inh -6.

High-throughput results as filed in PubChem.
